According to ChEMBL document CHEMBL1136508, “[3H]-methoxymethyl-MTEP and [3H]-methoxy-PEPy: potent and selective radioligands for the metabotropic glutamate subtype 5 (mGlu5) receptor” (Bioorg Med Chem Lett, 2003):
pIC50: −log10 of the molar value.

Legend:
[1] = Lipophilicity (Log D) was determined; assay type: physicochemical; details: octanol/water
Summary of the method: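 LogD was determined by an HPLC method.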

[2] = target: T1, Metabotropic glutamate receptor 5 (Homo sapiens, UniProt P41594); experiment: In vitro functional potency using an automated assay employing LtK-cells stably expressing human recombinant mGlu5 receptor by measuring changes in cytosolic [Ca2+] concentration
T1 sequence (P41594 whole entry): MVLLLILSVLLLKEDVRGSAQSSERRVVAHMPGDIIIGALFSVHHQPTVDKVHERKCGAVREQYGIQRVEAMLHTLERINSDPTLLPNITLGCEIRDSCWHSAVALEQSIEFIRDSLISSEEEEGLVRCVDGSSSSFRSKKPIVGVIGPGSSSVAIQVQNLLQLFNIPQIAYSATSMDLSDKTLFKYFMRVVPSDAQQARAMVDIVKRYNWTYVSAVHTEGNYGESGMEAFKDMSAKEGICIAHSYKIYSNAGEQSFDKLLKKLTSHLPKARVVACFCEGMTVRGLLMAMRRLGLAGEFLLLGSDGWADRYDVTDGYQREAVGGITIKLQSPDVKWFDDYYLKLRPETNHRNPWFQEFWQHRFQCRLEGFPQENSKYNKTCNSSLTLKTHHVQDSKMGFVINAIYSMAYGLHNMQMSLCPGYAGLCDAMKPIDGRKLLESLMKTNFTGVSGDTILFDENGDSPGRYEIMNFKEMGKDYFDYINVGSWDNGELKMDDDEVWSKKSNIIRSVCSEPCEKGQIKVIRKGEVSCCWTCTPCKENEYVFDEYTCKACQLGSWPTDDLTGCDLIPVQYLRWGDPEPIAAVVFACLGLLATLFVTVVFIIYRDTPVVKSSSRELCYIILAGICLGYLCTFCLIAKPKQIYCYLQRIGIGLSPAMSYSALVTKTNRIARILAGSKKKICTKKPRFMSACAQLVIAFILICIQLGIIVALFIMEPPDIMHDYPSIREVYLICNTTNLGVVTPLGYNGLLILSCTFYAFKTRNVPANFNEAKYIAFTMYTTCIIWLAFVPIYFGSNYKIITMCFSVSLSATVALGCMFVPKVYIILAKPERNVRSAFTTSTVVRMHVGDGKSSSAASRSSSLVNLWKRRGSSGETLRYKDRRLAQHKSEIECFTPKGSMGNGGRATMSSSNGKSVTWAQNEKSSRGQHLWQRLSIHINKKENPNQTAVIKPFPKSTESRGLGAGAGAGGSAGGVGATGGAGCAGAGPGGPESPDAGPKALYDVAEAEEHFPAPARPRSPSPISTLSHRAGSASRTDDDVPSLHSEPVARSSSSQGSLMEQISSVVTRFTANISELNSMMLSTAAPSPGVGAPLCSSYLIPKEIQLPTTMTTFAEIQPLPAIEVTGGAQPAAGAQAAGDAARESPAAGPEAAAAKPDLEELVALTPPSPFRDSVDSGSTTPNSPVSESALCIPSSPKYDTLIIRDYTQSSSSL
Summary of the method: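 Ltk- cells stably expressing recombinant human mGlu5 were loaded with fura-2. Glutamate-evoked rises in cytosolic Ca2+ were read by fluorescence. Concentration–response curves used 12 concentrations in duplicate wells, from two or more separate experiments.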

[3] = target: Metabotropic glutamate receptor 5 (Rattus norvegicus, UniProt P31424); experiment: Binding affinity towards mGlu5 receptors in rat brain membranes was evaluated; assay type: cell membranes
Metabotropic glutamate receptor 5 (Rattus norvegicus, UniProt P31424), sequence (P31424 whole entry): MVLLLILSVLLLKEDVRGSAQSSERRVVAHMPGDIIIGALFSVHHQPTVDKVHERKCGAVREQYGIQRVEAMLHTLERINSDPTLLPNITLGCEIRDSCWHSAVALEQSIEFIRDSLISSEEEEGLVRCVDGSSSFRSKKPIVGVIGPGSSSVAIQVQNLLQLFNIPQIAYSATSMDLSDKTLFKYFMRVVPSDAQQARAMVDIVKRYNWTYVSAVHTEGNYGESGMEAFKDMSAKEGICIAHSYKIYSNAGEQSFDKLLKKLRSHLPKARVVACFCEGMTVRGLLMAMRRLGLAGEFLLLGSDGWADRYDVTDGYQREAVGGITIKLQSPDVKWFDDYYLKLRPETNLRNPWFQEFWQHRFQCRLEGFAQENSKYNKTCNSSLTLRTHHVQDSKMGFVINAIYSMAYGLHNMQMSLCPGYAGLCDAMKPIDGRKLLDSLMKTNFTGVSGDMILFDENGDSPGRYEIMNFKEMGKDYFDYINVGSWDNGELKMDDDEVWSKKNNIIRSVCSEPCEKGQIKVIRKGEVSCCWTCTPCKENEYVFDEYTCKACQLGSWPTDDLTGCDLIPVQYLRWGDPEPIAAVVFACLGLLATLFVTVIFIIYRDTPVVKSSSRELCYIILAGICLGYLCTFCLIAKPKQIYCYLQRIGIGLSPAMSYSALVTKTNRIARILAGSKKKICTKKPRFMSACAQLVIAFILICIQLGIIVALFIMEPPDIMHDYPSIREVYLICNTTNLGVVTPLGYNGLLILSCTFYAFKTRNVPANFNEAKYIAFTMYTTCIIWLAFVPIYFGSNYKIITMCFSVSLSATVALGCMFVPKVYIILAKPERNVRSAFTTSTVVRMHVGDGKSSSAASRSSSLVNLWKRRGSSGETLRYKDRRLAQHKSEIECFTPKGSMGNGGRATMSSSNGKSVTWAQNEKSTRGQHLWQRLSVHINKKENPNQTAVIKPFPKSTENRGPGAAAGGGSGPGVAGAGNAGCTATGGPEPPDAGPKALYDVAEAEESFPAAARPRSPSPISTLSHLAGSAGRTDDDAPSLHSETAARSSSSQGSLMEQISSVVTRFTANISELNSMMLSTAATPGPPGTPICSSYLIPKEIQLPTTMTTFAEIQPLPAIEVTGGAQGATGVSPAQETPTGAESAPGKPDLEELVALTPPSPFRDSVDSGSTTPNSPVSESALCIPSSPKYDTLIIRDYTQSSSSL
Summary of the method: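 Displacement of [3H]-methoxy-PEPy (specific activity 67.6 Ci/mmol) binding to rat brain membranes, incubated at room temperature (equilibrium within 60 min). Nonspecific binding was defined with an unlabelled mGlu5 antagonist as cold displacer. Concentration–response curves gave IC50 values.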

[4] = target: T1, Metabotropic glutamate receptor 5; experiment: Binding affinity towards human mGlu5 receptors expressed in LtK-cells; assay type: cell-based

Structure (SMILES) | logD [1] | pIC50 [2] | pIC50 [3] | pIC50 [4]
[3H]C([3H])([3H])Oc1cncc(C#Cc2ccccn2)c1 | 2.25 | 9.00 | 7.92 | 
[3H]C([3H])([3H])OCc1cncc(C#Cc2csc(C)n2)c1 | 2.4 | 8.15 |  | 7.33
Cc1cncc(C#Cc2csc(C)n2)c1 | 2.5 |  |  | 
COCc1cncc(C#Cc2ccccn2)c1 | 2 | 7.72 |  | 
